Test results from ChEMBL document CHEMBL1154279, “Cytotoxic compounds from the stems of Cinnamomum tenuifolium” (J Nat Prod, 2009).

Assays:
DU-145 = experiment: Cytotoxicity against human DU145 cells after 72 hrs by XTT assay; assay type: functional, cell-based; settings: DU-145, 24 h, in the assay text read “after 24 hrs” for “after 72 hrs”
LNCaP = experiment: Cytotoxicity against human LNCAP cells after 72 hrs by XTT assay; assay type: functional, cell-based; settings: 24 h, in the assay text read “after 24 hrs” for “after 72 hrs”
In short: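 Prostate cancer cells in RPMI-1640 with 10% FBS, 37 °C, 5% CO2, grown to 70–80% confluence and treated at 0.1–100 µM for 24, 48 and 72 h. XTT labeling for 4 h at 37 °C, absorbance 450 nm (reference 650 nm) against control wells. IC50 derived from the mean of eight wells; taxol and cisplatin served as positive controls.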

Compound | IC50 (DU-145) | IC50 (LNCaP)
C=C1C=C(C(CCCCCCCCCCCCCCCCCCC)OC)C(=O)O1 (centres undefined) [TENUIFOLIDE B] | 246 µM | 22.2 µM
COc1ccc2c(c1)CC=C(CO)c1cc3c(cc1-2)OCO3 [TENUIFOLIN] | > 500 µM | 223 µM
